Source: ChEMBL document CHEMBL2407075, “Sulphonamido-quinoxalines: search for anticancer agent” (Eur J Med Chem, 2013)

Tests used:
Format in all cases: functional
HCT-15 = assay: Growth inhibition of human HCT15 cells assessed as cell growth at 10^-7 M after 48 hrs by sulforhodamine B assay; conditions: HCT-15, 48 h, read-out: Activity
Procedure, shortened: (§1)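 Five-dose screen at NCI. Cells in RPMI 1640 with 5% FBS and 2 mM L-glutamine, seeded at 5000–40,000 cells/well and grown 24 h at 37 °C, 5% CO2 before dosing, with time-zero plates TCA-fixed. Drug diluted from DMSO stock to 0.01, 0.1, 1, 10 and 100 µM final, 48 h. Cells fixed with cold TCA (10% final), stained with 0.4% SRB and read at 515 nm. Percent growth from Tz, control and test absorbances; GI50, TGI and LC50 from dose-response curves.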

CAKI-1 = assay: Growth inhibition of human CAKI-1 cells after 48 hrs by sulforhodamine B assay; conditions: CAKI-1, 48 h, read-out: LC50 (the source's name)
Procedure, shortened: (§2)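 Adherent cells in RPMI 1640 with 5% FBS and 2 mM L-glutamine were plated at 5000–40,000 cells/well and grown 24 h. Five concentrations (0.01–100 µM, DMSO stock) were added for 48 h at 37 °C. Cells were fixed with cold TCA (10% final) and stained with SRB, read at 515 nm. GI50 came from log concentration–growth curves against time-zero and control plates.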

A549 = assay: Growth inhibition of human A549/ATCC cells assessed as cell growth at 10^-5 M after 48 hrs by sulforhodamine B assay; conditions: A549, 48 h, read-out: Activity
Procedure, shortened: (§3)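 Five-dose NCI-60 run (0.01, 0.1, 1, 10 and 100 µM, as 10-fold dilutions from a DMSO stock made at 400× the top final level). Cells were grown in RPMI 1640 with 5% FBS and 2 mM glutamine and plated for 24 h. They were then exposed for 48 h at 37 °C and 5% CO2. TCA fixation was followed by SRB staining with A515 read-out. Percent growth was taken relative to time-zero and control plates.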

SK-MEL-5 = assay: Growth inhibition of human SK-MEL-5 cells assessed as cell growth at 10^-7 M after 48 hrs by sulforhodamine B assay; conditions: SK-MEL-5, 48 h, read-out: Activity
NCI-H522 [1] = assay: Growth inhibition of human NCI-H522 cells assessed as cell growth at 10^-5 M after 48 hrs by sulforhodamine B assay; conditions: NCI-H522, 48 h, read-out: Activity
U-251 = assay: Growth inhibition of human U251 cells after 48 hrs by sulforhodamine B assay; conditions: U-251, 48 h; for CC50: read-out: LC50 (the source's name); procedure, shortened: as §2
K562 = assay: Growth inhibition of human K562 cells assessed as cell growth at 10^-6 M after 48 hrs by sulforhodamine B assay; conditions: K562, 48 h, read-out: Activity
IGROV-1 [2] = assay: Growth inhibition of human IGROV1 cells assessed as cell growth at 10^-7 M after 48 hrs by sulforhodamine B assay; conditions: IGROV-1, 48 h, read-out: Activity
[3] = Growth inhibition of human EKVX cells assessed as cell growth at 10^-6 M after 48 hrs by sulforhodamine B assay; conditions: read-out: Activity; procedure, shortened: as §1
SNB-75 [4] = assay: Growth inhibition of human SNB75 cells assessed as cell growth at 10^-6 M after 48 hrs by sulforhodamine B assay; conditions: SNB-75, 48 h, read-out: Activity
SF-539 = assay: Growth inhibition of human SF539 cells assessed as cell growth at 10^-5 M after 48 hrs by sulforhodamine B assay; conditions: SF-539, 48 h, read-out: Activity
Malme-3M = assay: Growth inhibition of human MALME-3M cells assessed as cell growth at 10^-8 M after 48 hrs by sulforhodamine B assay; conditions: read-out: Activity
IGROV-1 [5] = assay: Growth inhibition of human IGROV1 cells assessed as cell growth at 10^-6 M after 48 hrs by sulforhodamine B assay; conditions: IGROV-1, 48 h, read-out: Activity; procedure, shortened: as §1
LOX IMVI = assay: Growth inhibition of human LOXIMVI cells assessed as cell growth at 10^-6 M after 48 hrs by sulforhodamine B assay; conditions: read-out: Activity
SF-295 = assay: Growth inhibition of human SF295 cells assessed as cell growth at 10^-7 M after 48 hrs by sulforhodamine B assay; conditions: SF-295, 48 h, read-out: Activity
SN12C = assay: Growth inhibition of human SN12C cells assessed as cell growth at 10^-5 M after 48 hrs by sulforhodamine B assay; conditions: read-out: Activity
NCI-H522 [6] = assay: Growth inhibition of human NCI-H522 cells assessed as cell growth at 10^-8 M after 48 hrs by sulforhodamine B assay; conditions: NCI-H522, 48 h, read-out: Activity
OVCAR-4 = assay: Growth inhibition of human OVCAR4 cells assessed as cell growth at 10^-6 M after 48 hrs by sulforhodamine B assay; conditions: OVCAR-4, 48 h, read-out: Activity
SF-268 = assay: Growth inhibition of human SF268 cells assessed as cell growth at 10^-7 M after 48 hrs by sulforhodamine B assay; conditions: SF-268, 48 h, read-out: Activity
OVCAR-8 [7] = assay: Growth inhibition of human OVCAR8 cells assessed as cell growth at 10^-8 M after 48 hrs by sulforhodamine B assay; conditions: OVCAR-8, 48 h, read-out: Activity
OVCAR-5 = assay: Growth inhibition of human OVCAR5 cells assessed as cell growth at 10^-7 M after 48 hrs by sulforhodamine B assay; conditions: OVCAR-5, 48 h, read-out: Activity
NCI-H226 [8] = assay: Growth inhibition of human NCI-H226 cells assessed as cell growth at 10^-7 M after 48 hrs by sulforhodamine B assay; conditions: NCI-H226, 48 h, read-out: Activity
DU-145 = assay: Growth inhibition of human DU145 cells assessed as cell growth at 10^-4 M after 48 hrs by sulforhodamine B assay; conditions: DU-145, 48 h, read-out: Activity; procedure, shortened: as §3
UACC-257 = assay: Growth inhibition of human UACC257 cells assessed as cell growth at 10^-5 M after 48 hrs by sulforhodamine B assay; conditions: UACC-257, 48 h, read-out: Activity
OVCAR-8 [9] = assay: Growth inhibition of human OVCAR8 cells assessed as cell growth at 10^-4 M after 48 hrs by sulforhodamine B assay; conditions: OVCAR-8, 48 h, read-out: Activity
HT-29 = assay: Growth inhibition of human HT-29 cells assessed as cell growth at 10^-8 M after 48 hrs by sulforhodamine B assay; conditions: HT-29, 48 h, read-out: Activity; procedure, shortened: as §1
NCI-H226 [10] = assay: Growth inhibition of human NCI-H226 cells after 48 hrs by sulforhodamine B assay; conditions: NCI-H226, 48 h, read-out: LC50 (the source's name); procedure, shortened: as §2
SNB-75 [11] = assay: Growth inhibition of human SNB75 cells after 48 hrs by sulforhodamine B assay; conditions: SNB-75, 48 h; for CC50: read-out: LC50 (the source's name)
Procedure, shortened: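 Five-dose NCI 60 screen at 0.01, 0.1, 1, 10 and 100 µM, 48 h exposure after 24 h preincubation, in RPMI 1640 with 5% FBS and 2 mM glutamine. Fixed with TCA (10% final for adherent cells, 16% for suspension cells), stained with SRB, A515 read. Percent growth uses time-zero (Tz), control and treated plates. GI50, TGI and LC50 are read from the dose-response curves.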

In the case of O=S(=O)(Nc1ccc(Cl)cc1)c1ccc2nc(-c3ccccc3)c(-c3ccccc3)nc2c1, the growth at 0.1 µM (HCT-15) is reported as 98%, the CC50 (CAKI-1) is reported as greater than 100 µM and the growth at 10 µM (A549) is reported as 5%. It also gave a growth at 0.1 µM (SK-MEL-5) of 95%, a growth at 10 µM (NCI-H522 [1]) of -34% and a CC50 (U-251) greater than 100 µM. It also gave a growth at 1 µM (K562) of 95%, a growth at 0.1 µM (IGROV-1 [2]) of 101% and a growth at 1 µM [3] of 91%. For the same molecule, the growth at 1 µM (SNB-75 [4]) was 69%, the growth at 10 µM (SF-539) was 5% and the growth at 0.01 µM (Malme-3M) was 106%. For the same molecule, the growth at 1 µM (IGROV-1 [5]) was 93%, the growth at 1 µM (LOX IMVI) was 89% and the growth at 0.1 µM (SF-295) was 90%. It also gave a growth at 10 µM (SN12C) of 21%, a growth at 0.01 µM (NCI-H522 [6]) of 93% and a growth at 1 µM (OVCAR-4) of 76%. The growth at 0.1 µM (SF-268) was 98%, the growth at 0.01 µM (OVCAR-8 [7]) was 96% and the growth at 0.1 µM (OVCAR-5) was 92%. For the same molecule, the growth at 0.1 µM (NCI-H226 [8]) was 99%, the growth at 100 µM (DU-145) was 65% and the growth at 10 µM (UACC-257) was -24%. It also gave a growth at 100 µM (OVCAR-8 [9]) of 72%, a growth at 0.01 µM (HT-29) of 100% and a CC50 (NCI-H226 [10]) greater than 100 µM. For the same molecule, the GI50 (SNB-75 [11]) was 2.12 µM, the TGI (SNB-75 [11]) was greater than 100 µM and the CC50 (SNB-75 [11]) was greater than 100 µM.

O=S(=O)(Nc1ccccn1)c1ccc2nc(-c3ccccc3)c(-c3ccccc3)nc2c1 showed a growth at 0.1 µM (HCT-15) of 98%, a CC50 (CAKI-1) greater than 100 µM and a growth at 10 µM (A549) of 9%. The growth at 0.1 µM (SK-MEL-5) was 92%, the growth at 10 µM (NCI-H522 [1]) was -42% and the GI50 (U-251) was 2.61 µM. For the same molecule, the TGI (U-251) was greater than 100 µM, the CC50 (U-251) was greater than 100 µM and the growth at 1 µM (K562) was 82%. The growth at 0.1 µM (IGROV-1 [2]) was 104%, the growth at 1 µM [3] was 89% and the growth at 1 µM (SNB-75 [4]) was 75%. The growth at 10 µM (SF-539) was 7%, the growth at 0.01 µM (Malme-3M) was 97% and the growth at 1 µM (IGROV-1 [5]) was 102%. It also gave a growth at 1 µM (LOX IMVI) of 88%, a growth at 0.1 µM (SF-295) of 91% and a growth at 10 µM (SN12C) of 26%. The growth at 0.01 µM (NCI-H522 [6]) was 89%, the growth at 1 µM (OVCAR-4) was 82% and the growth at 0.1 µM (SF-268) was 91%. For the same molecule, the growth at 0.01 µM (OVCAR-8 [7]) was 100%, the growth at 0.1 µM (OVCAR-5) was 93% and the growth at 0.1 µM (NCI-H226 [8]) was 95%. It also gave a growth at 100 µM (DU-145) of 59%, a growth at 10 µM (UACC-257) of -25% and a growth at 100 µM (OVCAR-8 [9]) of 46%. The growth at 0.01 µM (HT-29) was 102%, the CC50 (NCI-H226 [10]) was greater than 100 µM and the GI50 (SNB-75 [11]) was 2.23 µM. It also gave a TGI (SNB-75 [11]) greater than 100 µM and a CC50 (SNB-75 [11]) greater than 100 µM.
